Here are results for 2 molecules from ChEMBL document CHEMBL1152814, “Novel cyano- and amidinobenzothiazole derivatives: synthesis, antitumor evaluation, and X-ray and quantitative structure-activity relationship (QSAR) analysis” (J Med Chem, 2009).

pIC50: −log10 of the molar value. Activity calls are given as the source filed them. The rule behind the calls is not given here.

Test [1] in a line: Antiproliferative activity against human WI38 cells after 72 hrs by MTT assay. Particulars: WI-38, 72 h. The class given is cell-based. The gist of the method: (§1)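 Monolayers in DMEM with 10% FBS, 2 mM L-glutamine, penicillin/streptomycin, 37 °C, 5% CO2. Seeded at 3 × 10³ to 6 × 10³ cells/well on day 0. Agents added the next day in five 10-fold dilutions (10^-8–10^-4 mol/L), with a DMSO solvent control (max 0.25%). MTT read at 570 nm after 72 h. Quadruplicate points, three experiments. IC50 is the concentration giving 50% growth inhibition.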
A general note: Formazan colour is commonly taken as a measure of viable cells.

A further test deals with HeLa. Nature of the test: Antiproliferative activity against human HeLa cells after 72 hrs by MTT assay. The class given is functional, cell-based. The gist of the method:
as §1

The subject of a further test is MIA PaCa-2. Kind of test: Antiproliferative activity against human MIAPaCa2 cells after 72 hrs by MTT assay. Particulars: MIA PaCa-2, 72 h. The class given is functional, cell-based. The gist of the method:
as §1

For a further test, the system named is SW-620. Kind of test: Antiproliferative activity against human SW620 cells after 72 hrs by MTT assay. The class given is functional, cell-based. Particulars: SW-620, 72 h. The essentials: as §1
The next test deals with MCF7. Nature of the test: Antiproliferative activity against human MCF7 cells after 72 hrs by MTT assay. The format is functional, cell-based. The following applies: MCF7, 72 h. The essentials: as §1
Test [2] deals with NCI-H460. Nature of the test: Antiproliferative activity against human H460 cells after 72 hrs by MTT assay. The following applies: NCI-H460, 72 h. The class given is functional, cell-based. The gist of the method: as §1
Test [3] has as its system NCI-H460. Nature of the test: Cell cycle arrest in human H460 cells assessed as induction of G1 phase delay at 50 uM after 24 hrs using propidium iodide staining by FACS. The format is functional, cell-based. The essentials: (§2)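 H 460 cells seeded at 2 × 10⁵/well and treated after overnight incubation with 5, 10 or 50 µM for 24 or 48 h. Attached and floating cells were pooled, fixed in 70% ethanol, treated with 0.2 µg/µL RNase A (37 °C, 15 min) and stained with 50 µg/mL propidium iodide. Flow cytometry counted 20000 events, in duplicate across two independent experiments.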
In general terms: In flow cytometry, cells or beads pass a laser one at a time.

Test [4] relates to NCI-H460. Nature of the test: Cell cycle arrest in human H460 cells assessed as induction of G2 phase delay at 50 uM after 24 hrs using propidium iodide staining by FACS. The format is functional, cell-based. The essentials:
as §2

Test [5] deals with NCI-H460. Nature of the test: Cell cycle arrest in human H460 cells assessed as reduction of percentage of cells in S phase at 50 uM after 24 hrs using propidium iodide staining by FACS. The format is functional, cell-based. The gist of the method: as §2
The test system of test [6] is NCI-H460. Nature of the test: Cell cycle arrest in human H460 cells assessed as induction of G1 phase delay at 50 uM after 48 hrs using propidium iodide staining by FACS. The format is functional, cell-based. The gist of the method: as §2
In test [7] the test system is NCI-H460. Nature of the test: Cell cycle arrest in human H460 cells assessed as induction of G2 phase delay at 50 uM after 48 hrs using propidium iodide staining by FACS. The class given is functional, cell-based. The essentials:
as §2

Test [8] has as its system NCI-H460. Nature of the test: Cell cycle arrest in human H460 cells assessed as reduction of percentage of cells in S phase at 50 uM after 48 hrs using propidium iodide staining by FACS. The class given is functional, cell-based. The essentials: as §2
Test [9] deals with NCI-H460. Nature of the test: Cell cycle arrest in human H460 cells assessed as increase in percentage of cells in G1 phase at 10 uM after 24 hrs using propidium iodide staining by FACS. The format is functional, cell-based. The essentials: as §2
The subject of test [10] is NCI-H460. Kind of test: Cell cycle arrest in human H460 cells assessed as increase in percentage of cells in G1 phase at 10 uM after 48 hrs using propidium iodide staining by FACS. The format is functional, cell-based. The gist of the method: as §2
The subject of test [11] is NCI-H460. Kind of test: Cell cycle arrest in human H460 cells assessed as reduction of percentage of cells in S phase at 5 to 50 uM after 24 hrs using propidium iodide staining by FACS. The format is functional, cell-based. The essentials: as §2
The subject of test [12] is NCI-H460. Nature of the test: Cell cycle arrest in human H460 cells assessed as reduction of percentage of cells in S phase at 5 to 50 uM after 48 hrs using propidium iodide staining by FACS. The class given is functional, cell-based. The essentials:
as §2

Test [13] relates to NCI-H460. Nature of the test: Induction of apoptosis in human H460 cells assessed as late apoptotic cells at 50 uM after 48 hrs using annexin V staining by FACS. The class given is functional. The essentials: (§3)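 H 460 cells seeded at 2 × 10⁵/well and exposed for 48 h (5, 10 or 50 µM) against a vehicle control. Floating and attached cells were pooled and washed in binding buffer (10 mM HEPES, 140 mM NaCl, 2.5 mM CaCl2, pH 7.4). They were stained 20 min with annexin V Alexa Fluor 488 and 1 µg/mL 7-AAD, then read by flow cytometry. Quadrants: viable, early apoptotic, late apoptotic.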

The subject of test [14] is NCI-H460. Kind of test: Induction of apoptosis in human H460 cells assessed as early apoptotic cells at 50 uM after 48 hrs using annexin V staining by FACS. The class given is functional. The essentials:
as §3

In test [15] the test system is NCI-H460. Nature of the test: Induction of apoptosis in human H460 cells assessed as viable cells at 50 uM after 48 hrs using annexin V staining by FACS. The format is functional. The following applies: NCI-H460, 48 h, read-out: Activity. The gist of the method:
as §3

The test system of test [16] is NCI-H460. Nature of the test: Induction of apoptosis in human H460 cells assessed as late apoptotic cells after 48 hrs using annexin V staining by FACS. The format is functional, cell-based. The gist of the method: as §3
The test system of test [17] is NCI-H460. Nature of the test: Induction of apoptosis in human H460 cells assessed as early apoptotic cells after 48 hrs using annexin V staining by FACS. The class given is functional, cell-based. The gist of the method:
as §3

Test [18] concerns NCI-H460. Kind of test: Induction of apoptosis in human H460 cells assessed as viable cells after 48 hrs using annexin V staining by FACS. The class given is functional, cell-based. The essentials:
as §3

The subject of test [19] is NCI-H460. Kind of test: Cell cycle arrest in human H460 cells assessed as increase in percentage of cells in sub-G1 phase at 5 to 50 uM after 24 hrs using propidium iodide staining by FACS. The format is functional, cell-based. The gist of the method:
as §2

Test [20] deals with NCI-H460. Kind of test: Cell cycle arrest in human H460 cells assessed as increase in percentage of cells in sub-G1 phase at 5 to 50 uM after 48 hrs using propidium iodide staining by FACS. The format is functional, cell-based. The essentials:
as §2

For test [21], the system named is NCI-H460. Kind of test: Induction of apoptosis in human H460 cells at 50 uM after 24 hrs. The format is functional.
Test [22] deals with NCI-H460. Kind of test: Induction of apoptosis in human H460 cells assessed as complete cell death at 50 uM after 48 hrs. The format is functional, cell-based.
In test [23] the test system is NCI-H460. Nature of the test: Induction of apoptosis in human H460 cells assessed as late apoptotic cells at 5 uM after 48 hrs using annexin V staining by FACS. The format is functional. The essentials:
as §3

The test system of test [24] is NCI-H460. Kind of test: Induction of apoptosis in human H460 cells assessed as early apoptotic cells at 5 uM after 48 hrs using annexin V staining by FACS. The format is functional. The gist of the method: as §3
The subject of test [25] is NCI-H460. Kind of test: Induction of apoptosis in human H460 cells assessed as viable cells at 5 uM after 48 hrs using annexin V staining by FACS. The format is functional. Particulars: NCI-H460, 48 h, read-out: Activity. The gist of the method:
as §3

Test [26] deals with NCI-H460. Kind of test: Induction of apoptosis in human H460 cells assessed as late apoptotic cells at 10 uM after 48 hrs using annexin V staining by FACS. The format is functional. The essentials: as §3
The subject of test [27] is NCI-H460. Nature of the test: Induction of apoptosis in human H460 cells assessed as early apoptotic cells at 10 uM after 48 hrs using annexin V staining by FACS. The format is functional. The gist of the method: as §3
For test [28], the system named is NCI-H460. Kind of test: Induction of apoptosis in human H460 cells assessed as viable cells at 10 uM after 48 hrs using annexin V staining by FACS. The format is functional. The following applies: NCI-H460, 48 h, read-out: Activity. The gist of the method:
as §3

In the case of `Cc1ccc(Nc2nc3ccc(C(=N)NC(C)C)cc3s2)nc1.Cl.Cl`, the negative logarithm of the IC50 (pIC50) is 4.51 in [1]; 4.92 in the test on HeLa; 4.85 with MIA PaCa-2; 4.92 in the test with SW-620; 5.10 with MCF7; 4.82 with NCI-H460 [2]. Further, the outcome with NCI-H460 [3], in the test with NCI-H460 [4], in the test with NCI-H460 [5], in the test on NCI-H460 [6], in the test on NCI-H460 [7] and in the test on NCI-H460 [8] was Active. The result in the test on NCI-H460 [11] and with NCI-H460 [12] was Active. The outcome with NCI-H460 [9] and in the test on NCI-H460 [10] was inactive. In addition, the Activity in the test on NCI-H460 [13] is 2.39%; with NCI-H460 [14] it was 13.58%; in the test on NCI-H460 [16], “Dose-dependent effect”; in the test on NCI-H460 [17], “Dose-dependent effect”; in the test with NCI-H460 [18] it was “Dose-dependent effect”. The viability at 50 µM with NCI-H460 [15] came out at 83.2%.

`Cc1cccc(Nc2nc3ccc(C(=N)NC(C)C)cc3s2)n1.Cl.Cl`: the pIC50 in test [1] was 4.72; in the test with HeLa it was 5.40; in the test with MIA PaCa-2, 5.52; in the test with SW-620, 5.05; with MCF7 it was 5.52; with NCI-H460 [2], 5.52. The result in the test on NCI-H460 [11], with NCI-H460 [12], in the test with NCI-H460 [19], in the test on NCI-H460 [20] and in the test with NCI-H460 [22] was Active. Moreover, the Activity with NCI-H460 [21] was 40%; with NCI-H460 [23], 3.37%; in the test on NCI-H460 [24], 12.24%; with NCI-H460 [26] it was 3.75%; with NCI-H460 [27], 16.43%; in the test on NCI-H460 [16], “Dose-dependent effect”. Besides, the Activity entry in the test with NCI-H460 [17] and in the test with NCI-H460 [18] was “Dose-dependent effect” in each case. Also, the viability at 5 µM in the test on NCI-H460 [25] came to 83.1%. In the test on NCI-H460 [28], the viability at 10 µM came to 77.7%.

For orientation: pIC50 means the IC50 on a negative log10 scale, so that one unit is a factor of ten. Low values mean a high IC50, high ones a low IC50.
